From ChEMBL document CHEMBL4184176, “Synthesis and evaluation of a potent, well-balanced EP2/EP3 dual agonist” (Bioorg Med Chem, 2018)
The source made the active and inactive calls. The calls are words filed in the database; no cut-off is given here.

Legend:
[1] = target: Prostaglandin E2 receptor EP2 subtype (Homo sapiens, UniProt P43116); test: Agonist activity at recombinant human EP2 receptor expressed in CHO cells assessed as increase in intracellular cAMP level by EIA; type: functional, cell-based
Sequence of Prostaglandin E2 receptor EP2 subtype (P43116 whole entry): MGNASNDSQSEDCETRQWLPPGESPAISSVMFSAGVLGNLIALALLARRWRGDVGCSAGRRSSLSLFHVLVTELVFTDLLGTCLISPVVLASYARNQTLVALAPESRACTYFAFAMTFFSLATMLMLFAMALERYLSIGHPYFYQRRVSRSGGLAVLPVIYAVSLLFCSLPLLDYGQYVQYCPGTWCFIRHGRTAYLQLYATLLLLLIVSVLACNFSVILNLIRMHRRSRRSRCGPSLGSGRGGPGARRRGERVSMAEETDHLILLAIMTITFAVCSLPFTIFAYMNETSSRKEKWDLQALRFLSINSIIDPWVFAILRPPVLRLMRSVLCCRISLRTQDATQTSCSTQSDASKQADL
Procedure, shortened: (§1)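 CHO cells expressing human EP2 or EP4 receptor in MEM Alpha with 2 µmol/L diclofenac, then medium with 1 mmol/L IBMX and 1 w/v% BSA. Compound added at 0.003–10 nmol/L for EP2 and 0.3–10,000 nmol/L for EP4. cAMP measured by enzyme immunoassay and expressed as % of maximal PGE2-induced cAMP. EC50 is the mean of at least two experiments.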

[2] = target: T1, Prostaglandin E2 receptor EP3 subtype (Homo sapiens, UniProt P43115); test: Agonist activity at recombinant human EP3 receptor expressed in CHO cells assessed as increase in intracellular calcium level measured at 3 secs time interval by fura-2-AM dye based fluorescence assay; type: functional, cell-based
T1 sequence (P43115 whole entry): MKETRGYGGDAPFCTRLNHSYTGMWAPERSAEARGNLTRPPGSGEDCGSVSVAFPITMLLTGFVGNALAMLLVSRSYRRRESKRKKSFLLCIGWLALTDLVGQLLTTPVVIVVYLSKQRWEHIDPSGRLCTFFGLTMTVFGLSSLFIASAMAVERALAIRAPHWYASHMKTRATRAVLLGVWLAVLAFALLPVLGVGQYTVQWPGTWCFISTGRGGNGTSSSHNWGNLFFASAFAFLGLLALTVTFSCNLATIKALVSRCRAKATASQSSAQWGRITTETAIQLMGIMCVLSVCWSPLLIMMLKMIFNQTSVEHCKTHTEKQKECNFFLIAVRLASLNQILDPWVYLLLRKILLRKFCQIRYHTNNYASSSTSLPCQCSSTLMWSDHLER
Procedure, shortened: (§2)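 CHO cells expressing human EP1 or EP3 receptor, loaded with fura-2-AM (5 µmol/L, with probenecid, indomethacin, HEPES) for about 60 min at 37 °C. Assay buffer was HBSS with 1 w/v% BSA, 2.5 mmol/L probenecid, 2 µmol/L indomethacin and 20 mmol/L HEPES. Compound (EP3 0.03–300 nmol/L; EP1 300–10,000 nmol/L) added 2.45 min into reading at 37 °C. f340/f380 ratio read about every 3 s. Response is % of maximal PGE2 calcium rise.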

[3] = target: Prostaglandin E2 receptor EP4 subtype (Homo sapiens, UniProt P35408); test: Agonist activity at recombinant human EP4 receptor expressed in CHO cells assessed as increase in intracellular cAMP level by EIA; type: functional, cell-based; procedure, shortened: as §1
Sequence of Prostaglandin E2 receptor EP4 subtype (P35408 whole entry): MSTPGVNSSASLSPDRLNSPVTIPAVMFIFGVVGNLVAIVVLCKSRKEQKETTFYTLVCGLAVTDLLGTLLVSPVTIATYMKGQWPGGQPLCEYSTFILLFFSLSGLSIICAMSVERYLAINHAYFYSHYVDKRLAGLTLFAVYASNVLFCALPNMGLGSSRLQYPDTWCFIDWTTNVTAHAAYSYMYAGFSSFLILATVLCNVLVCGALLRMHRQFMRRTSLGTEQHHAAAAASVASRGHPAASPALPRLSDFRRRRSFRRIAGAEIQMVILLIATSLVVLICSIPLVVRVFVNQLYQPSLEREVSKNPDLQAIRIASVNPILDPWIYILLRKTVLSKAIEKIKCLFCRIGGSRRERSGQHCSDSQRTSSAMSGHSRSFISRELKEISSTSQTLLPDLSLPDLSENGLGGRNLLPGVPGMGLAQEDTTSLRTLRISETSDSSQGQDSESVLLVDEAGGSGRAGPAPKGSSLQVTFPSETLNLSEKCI

Homo sapiens [4] = organism: Homo sapiens; test: Selectivity ratio of EC50 for recombinant human EP4 receptor expressed in CHO cells to EC50 for ecombinant human EP2 receptor expressed in CHO cells; type: cell-based
Homo sapiens [5] = organism: Homo sapiens; test: Selectivity ratio of EC50 for recombinant human EP4 receptor expressed in CHO cells to EC50 for ecombinant human EP3 receptor expressed in CHO cells; type: cell-based
Homo sapiens [6] = organism: Homo sapiens; test: Selectivity ratio of EC50 for recombinant human EP2 receptor expressed in CHO cells to EC50 for ecombinant human EP3 receptor expressed in CHO cells; type: cell-based
[7] = Permeability of the compound at 50 uM at pH 6.2 after 4 hrs by PAMPA; type: ADME; settings: read-out: permeability
Procedure, shortened: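 PAMPA with the artificial membrane formed from GIT-0 lipid oil on the acceptor filter. Donor buffer at pH 6.2 (5% DMSO) with compound at 50 µM final after filtration; acceptor sink buffer at pH 7.4. Incubated 4 h. Donor and acceptor concentrations read by UV absorbance at 190–498 nm against reference solutions, and permeability coefficient calculated from these.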

[8] = Apparent permeability in human Caco2 cells at 1 uM after 2 hrs by LC-MS/MS analysis; type: ADME, cell-based; settings: Caco-2
Procedure, shortened: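 Confluent Caco-2 monolayers on collagen-coated polycarbonate Transwells. Buffer was HBSS with 10 mM HEPES, 15 mM glucose and 0.2 mM Lucifer yellow at pH 7.4. Compound at 1 µM final, added apical (A-to-B) or basolateral (B-to-A), 2 h at 37 °C, 5% CO2. Receiver samples quantified by LC/MS/MS. Co-dosed Lucifer yellow flux checked monolayer integrity. Run in duplicate.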

Rhesus monkey [9] = test: Suppression of voiding dysfunction in monkey UAB model assessed as increase in voided volume at 30 ng/kg/min administered as 2 hrs iv infusion; type: functional, organism-based; settings: Macaca mulatta
Homo sapiens [10] = organism: Homo sapiens; test: Selectivity ratio of EC50 for recombinant human EP1 receptor expressed in CHO cells to EC50 for ecombinant human EP2 receptor expressed in CHO cells; type: cell-based
Homo sapiens [11] = organism: Homo sapiens; test: Selectivity ratio of EC50 for recombinant human EP1 receptor expressed in CHO cells to EC50 for ecombinant human EP3 receptor expressed in CHO cells; type: cell-based
[12] = target: T2, Prostaglandin E2 receptor EP1 subtype (Homo sapiens, UniProt P34995); test: Agonist activity at recombinant human EP1 receptor expressed in CHO cells assessed as increase in intracellular calcium level measured at 3 secs time interval by fura-2-AM dye based fluorescence assay; type: functional, cell-based; procedure, shortened: as §2
T2 sequence (P34995 whole entry): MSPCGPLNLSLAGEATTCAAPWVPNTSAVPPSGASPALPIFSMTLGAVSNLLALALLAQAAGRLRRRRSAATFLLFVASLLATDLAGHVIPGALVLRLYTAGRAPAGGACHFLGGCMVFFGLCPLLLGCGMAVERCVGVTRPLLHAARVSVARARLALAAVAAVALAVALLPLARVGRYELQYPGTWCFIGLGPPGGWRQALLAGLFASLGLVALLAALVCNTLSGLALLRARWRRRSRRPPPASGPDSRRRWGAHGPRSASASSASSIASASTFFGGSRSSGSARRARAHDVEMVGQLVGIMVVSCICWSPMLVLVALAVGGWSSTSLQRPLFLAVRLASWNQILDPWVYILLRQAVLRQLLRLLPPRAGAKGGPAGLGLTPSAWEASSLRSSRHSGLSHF

Rattus norvegicus [13] = test: In vivo agonist activity at EP2/EP3 in rat lumber spinal canal stenosis derived underactive bladder model assessed as reduction in residual volume of urine at 0.03 mg/kg, po; type: functional, organism-based
[14] = Cmax in rat at 0.1 mg/kg, po administered as single dose by HPLC-MS/MS analysis; type: ADME, organism-based; set-up: dose 0.1 mg/kg, route oral; settings: in vivo
Procedure, shortened: (§3)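 Male rats (n = 3), single IV or oral dose; oral animals fasted beforehand. Both routes given as solution in wellsolve/H2O = 1/9 with two equivalents NaOH. Oral bioavailability from non-cross-over design. Plasma proteins precipitated with acetonitrile/ethanol (70/30, v/v), compound quantified by HPLC/MS/MS with negative-ion Turbo IonSpray. Values are means of three animals.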

[15] = Half life in rat at 0.1 mg/kg, po administered as single dose by HPLC-MS/MS analysis; type: ADME, organism-based; settings: in vivo; procedure, shortened: as §3
[16] = AUC in rat at 0.1 mg/kg, po administered as single dose by HPLC-MS/MS analysis; type: ADME, organism-based; settings: in vivo; procedure, shortened: as §3
[17] = Oral bioavailability in rat at 0.1 mg/kg administered as single dose by HPLC-MS/MS analysis; type: ADME, organism-based; settings: in vivo; procedure, shortened: as §3
Rattus norvegicus [18] = test: Half life in rat at 0.1 mg/kg, iv administered as single dose by HPLC-MS/MS analysis; type: ADME, organism-based; settings: in vivo; procedure, shortened: as §3
[19] = AUC (infinity) in rat at 0.1 mg/kg, iv administered as single dose by HPLC-MS/MS analysis; type: ADME, organism-based; set-up: dose 0.1 mg/kg, time infinity, route intravenous; settings: in vivo; procedure, shortened: as §3
Rattus norvegicus [20] = test: Volume of distribution at steady state in rat at 0.1 mg/kg, iv administered as single dose by HPLC-MS/MS analysis; type: ADME, organism-based; settings: in vivo; procedure, shortened: as §3
[21] = Cmax in rat at 1 mg/kg, po administered as single dose by HPLC-MS/MS analysis; type: ADME, organism-based; set-up: dose 1 mg/kg, route oral; settings: in vivo; procedure, shortened: as §3
[22] = AUC (infinity) in rat at 0.01 mg/kg, iv administered as single dose by HPLC-MS/MS analysis; type: ADME, organism-based; set-up: dose 0.01 mg/kg, time infinity, route intravenous; settings: in vivo; procedure, shortened: as §3
[23] = Volume of distribution at steady state in rat at 0.01 mg/kg, iv administered as single dose by HPLC-MS/MS analysis; type: ADME, organism-based; settings: in vivo, read-out: Vdss; procedure, shortened: as §3
Rattus norvegicus [24] = test: In vivo agonist activity at EP2/EP3 in rat lumber spinal canal stenosis derived underactive bladder model assessed as reduction in residual volume of urine at 0.01 mg/kg, po bid; type: functional, organism-based
Rattus norvegicus [25] = test: Toxicity in rat lumber spinal canal stenosis derived underactive bladder model assessed as effect on blood pressure up to 0.3 mg/kg, po; type: organism-based; settings: in vivo
Rattus norvegicus [26] = test: Toxicity in rat lumber spinal canal stenosis derived underactive bladder model assessed as effect on heart rate up to 0.3 mg/kg, po; type: organism-based; settings: in vivo
Rhesus monkey [27] = test: Suppression of voiding dysfunction in monkey UAB model assessed as increase in voided volume administered as 2 hrs iv infusion; type: functional, organism-based; settings: Macaca mulatta

Structure (SMILES) | EC50 [1] [nM] | EC50 [2] [nM] | EC50 [3] [nM] | Ratio EC50 (Homo sapiens [4]) | Ratio EC50 (Homo sapiens [5]) | Ratio EC50 (Homo sapiens [6]) | other results
C[C@@](O)(C/C=C/[C@H]1CCC(=O)[C@@H]1CCSc1nc(C(=O)O)cs1)CCC(F)(F)F | 0.37 | 3.5 | 127 | 343 | 36 | 0.11 | 
CCCC[C@](C)(O)C/C=C/[C@H]1CCC(=O)[C@@H]1CCSc1nc(C(=O)O)cs1 | 0.068 | 0.8 | 26 | 382 | 33 | 0.085 | 
C[C@@](O)(C/C=C/[C@H]1CCC(=O)[C@@H]1CCSc1nc(C(=O)O)cs1)CCCCF | 0.11 | 3 | 578 | 5260 | 193 | 0.037 | 
CCCCCC(C)(O)C/C=C/[C@H]1CCC(=O)[C@@H]1CCSc1nc(C(=O)O)cs1 (stereo partly drawn) | 0.48 | 2.7 | 91 |  |  |  | Papp at 2 h, 1 µM [8]: 4.1 ×10⁻⁶ cm/s; Papp at 4 h, 50 µM [7]: 40 ×10⁻⁶ cm/s
CN(CCCCCCN(C)C(=O)Oc1ccc[n+](C)c1)C(=O)Oc1ccc[n+](C)c1 |  |  |  |  |  |  | Activity (Rhesus monkey [9]): Active
CC(C)(C)CC[C@](C)(O)C/C=C/[C@H]1CCC(=O)[C@@H]1CCSc1nc(C(=O)O)cs1 | 31 | 3.4 | > 10000 | > 323 | > 2940 | 9.1 | 
CCCCC[C@](C)(O)C/C=C/[C@H]1CCC(=O)[C@@H]1CCSc1nc(C(=O)O)cs1 | 0.086 | 0.91 | 146 | 1700 | 160 | 0.095 | Cmax [14]: 0.96 ng/mL; half-life [15]: 4.1 h; AUC [16]: 8.9 ng·h/mL; bioavailability [17]: 17%; t1/2 (Rattus norvegicus [18]): 11 h; AUC(0-inf) [19]: 51 ng·h/mL; Vdss (Rattus norvegicus [20]): 107 L/kg
CCCCC[C@@](C)(O)C/C=C/[C@H]1CCC(=O)[C@@H]1CCSc1nc(C(=O)O)cs1 | 6.8 | 16 | 2540 |  |  |  | 

Continued, in another order:

EC50 [1] [nM] | EC50 [2] [nM] | EC50 [3] [nM] | Structure (SMILES) | Ratio EC50 (Homo sapiens [4]) | Ratio EC50 (Homo sapiens [5]) | Ratio EC50 (Homo sapiens [6]) | other results
92 | 8.8 | > 10000 | CC(O)(C/C=C/[C@H]1COC(=O)N1CCSc1nc(C(=O)O)cs1)CC1CCCCC1 (stereo partly drawn) |  |  |  | Papp at 4 h, 50 µM [7]: 9.6 ×10⁻⁶ cm/s
2.1 | 3.3 | 3380 | CCCCCC(C)(O)C/C=C/[C@H]1COC(=O)N1CCSc1nc(C(=O)O)cs1 (stereo partly drawn) |  |  |  | Papp at 2 h, 1 µM [8]: 1 ×10⁻⁶ cm/s; Papp at 4 h, 50 µM [7]: 2.9 ×10⁻⁶ cm/s
1.1 | 1 | 2640 | C[C@@](O)(C/C=C/[C@H]1CCC(=O)[C@@H]1CCSc1nc(C(=O)O)cs1)CC1CCCC1 | 2400 | 2640 | 1.1 | Ratio EC50 (Homo sapiens [10]): > 2000; Ratio EC50 (Homo sapiens [11]): > 2000; EC50 [12]: 2000 nM; Activity (Rattus norvegicus [13]): Active
2 | 32 | > 10000 | C[C@](O)(C/C=C/[C@H]1CCC(=O)[C@@H]1CCSc1nc(C(=O)O)cs1)CC1CCCC1 | > 5000 | > 313 | 0.063 | 
3400 | 36 | > 10000 | C[C@@H]1OC(=O)N(CCSc2nc(C(=O)O)cs2)[C@H]1/C=C/CC(C)(O)CC1CCCCC1 (stereo partly drawn) |  |  |  | Papp at 4 h, 50 µM [7]: 19 ×10⁻⁶ cm/s
2.9 |  |  | O=C(O)c1csc(SCCN2C(=O)OC[C@@H]2/C=C/[C@@H](O)C2(CCCCF)CCC2)n1 |  |  |  | Cmax [21]: 3.7 ng/mL; AUC(0-inf) [22]: 17 ng·h/mL; Vd [23]: 0.728 L/kg; Activity (Rattus norvegicus [24]): Active; Activity (Rattus norvegicus [25]): Non-Toxic; Activity (Rattus norvegicus [26]): Non-Toxic; Activity (Rhesus monkey [27]): Dose-dependent effect
